In data set [1] the target is Human immunodeficiency virus type 1 reverse transcriptase (Human immunodeficiency virus 1, UniProt Q72547). As to the kind of experiment: Inhibition of RNA-dependent DNA polymerase activity of wild type HIV1 reverse transcriptase.
Data set [2] concerns the target Human immunodeficiency virus type 1 reverse transcriptase (Human immunodeficiency virus 1, UniProt Q72547, K103N). As to the kind of experiment: Inhibition of RNA-dependent DNA polymerase activity of HIV1 reverse transcriptase K103N mutant.
Data set [3] concerns the target Human immunodeficiency virus type 1 reverse transcriptase (Human immunodeficiency virus 1, UniProt Q72547, Y181C). As to the kind of experiment: Inhibition of RNA-dependent DNA polymerase activity of HIV1 reverse transcriptase Y181C mutant.
The test system of data set [4] is Human immunodeficiency virus 1. Description: Antiviral activity against HIV1 NL4-3 in HeLaP4 reporter cell assessed as virus replication by FluorAceTM beta-galactosidase reporter assay. In kind it is functional, organism-based. Conditions: Human immunodeficiency virus 1, NL4-3, HeLaP4. The method in brief:
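Antiviral IC50 reported as the geometric mean of at least three independent experiments, with standard deviation given.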
Background: In a reporter assay the amount or activity of a reporter protein is the signal.

A short description of data set [5]: Metabolic stability in human liver microsomes assessed as half life. In kind it is ADME, Microsome. On the technique in general: Microsomes from liver hold many membrane-bound enzymes, among them those of drug oxidation.
Data set [6] can be described thus: Metabolic stability in human hepatocytes assessed as half life. In kind it is ADME, cell-based, Liver, Hepatocyte.
Data set [7] is described as follows: Cytotoxicity against human HeLaP4 cells. Format: cell-based.

Bounds are passed on as bounds.

One may read the IC50 as the concentration at which inhibition is half-maximal. A word on the half-life: it is the time needed for the level to fall by half in the phase considered. Usually CC50 stands for the concentration at which the toxic effect on the cells reaches its halfway point. Read a high CC50 as better tolerance by the cells. Regarding `CCc1n[nH]c2ccc(F)c(Oc3cc(C#N)cc(C#N)c3)c12`, the IC50 in data set [1] was determined as 25 nM; in data set [2] it was 183 nM; in data set [3] it was 32 nM; in data set [4], 4.6 nM. Besides, the half-life is above 2 h in data set [5] and above 6 h in data set [6]. In addition, the CC50 in data set [7] is above 100000 nM.

On to `Cc1n[nH]c2ccc(F)c(Oc3cc(C#N)cc(C#N)c3)c12`, for which the IC50 was 50 nM in data set [1], 145 nM in data set [3] and 14 nM in data set [4]. In addition, the half-life in data set [5] was above 2 h; in data set [6], above 6 h. Further, the half-maximal cytotoxic concentration (CC50) in data set [7] is above 100000 nM.

For the compound `Cc1n[nH]c2cccc(Oc3cc(C#N)cc(C#N)c3)c12`, it took 332 nM to reach half-maximal inhibition in data set [1] (IC50).

The compound `CCc1n[nH]c2cccc(Oc3cc(C#N)cc(C#N)c3)c12` had an IC50 in data set [1] of 112 nM.

`COCc1n[nH]c2cccc(Oc3cc(C#N)cc(C#N)c3)c12`: inhibition in data set [1] was half-maximal at 1670 nM (IC50).

Take `Cc1n[nH]c2ccc(Cl)c(Oc3cc(C#N)cc(C#N)c3)c12`: the IC50 in data set [1] was 399 nM.

Compound `CNCc1n[nH]c2cccc(Oc3cc(C#N)cc(C#N)c3)c12` registered an IC50 in data set [1] above 30000 nM.

For the compound `Cc1n[nH]c2c(CO)ccc(Oc3cc(C#N)cc(C#N)c3)c12`, the IC50 in data set [1] is 71 nM; in data set [2], 1270 nM; in data set [4], 14 nM. The figures for the half-life in data set [5] and in data set [6] were above 2 h and 0.183 h, respectively. In data set [7], the CC50 was above 100000 nM.

`CC(C)c1nc(COC(N)=O)n(Cc2ccncc2)c1Sc1cc(Cl)cc(Cl)c1` [CAPRAVIRINE]: the IC50 in data set [4] turned out to be 0.5 nM. For the same compound, the half-life in data set [5] came to 0.125 h.

Turning to `O=C1Nc2ccc(Cl)cc2[C@@](C#CC2CC2)(C(F)(F)F)O1` [EFAVIRENZ], the IC50 in data set [4] is 0.4 nM.

These data come from ChEMBL document CHEMBL1140926, “Novel indazole non-nucleoside reverse transcriptase inhibitors using molecular hybridization based on crystallographic overlays” (J Med Chem, 2009).
